Hits are enriched below; roughly 3.5% of the tested compounds scored in any of these assays.
MrgX1 ag: activates human MrgX1 receptor signaling | AID 588627 | MrgX1-HEK293 cells, Fluo-4 calcium fluorescence, agonist mode; active compounds read high | Q96LB2 | B-score at 10 µM | 0.44% of 310,000 active;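 active = calcium response B-score plate-corrected fluorescence ratio at least 3 library SD, with starting fluorescence B-score inside 5 SD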
Target sequence (Q96LB2 whole entry, looked up): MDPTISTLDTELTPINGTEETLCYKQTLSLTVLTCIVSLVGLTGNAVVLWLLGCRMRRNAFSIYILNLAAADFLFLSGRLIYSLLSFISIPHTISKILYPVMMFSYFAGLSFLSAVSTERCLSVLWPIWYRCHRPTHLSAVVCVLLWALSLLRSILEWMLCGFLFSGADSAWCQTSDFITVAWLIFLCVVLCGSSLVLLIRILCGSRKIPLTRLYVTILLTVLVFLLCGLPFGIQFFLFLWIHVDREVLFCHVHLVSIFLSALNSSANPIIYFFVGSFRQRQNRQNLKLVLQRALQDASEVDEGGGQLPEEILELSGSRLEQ
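Material: MrgX1-expressing HEK293 cells / Dosing: compound as first of three additions / Incubation: overnight seeding, then 1 h dark dye loading / Signal: Fluo-4 NW calcium fluorescence / Evaluation: B-scored fluorescence response ratio / Benchmarks: positive and negative control wells on each plate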
RGS4 act: potentiators or activators of RGS4; B-score at 10 µM; AID 463111; 0.92% of 310,000 active; HEK293 M3R/inducible RGS4, carbachol calcium flux Fluo4; active compounds read low;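 active = B-score of the integrated calcium signal more than 4 SD below the library mean, with starting fluorescence not abnormally high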;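 note: negative B-score means reduced calcium response which marks RGS4 activation or potentiation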
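Assay system: HEK293 FlpIn-TREx cells, stable M3R, doxycycline-inducible RGS4 / Probe or stimulus: carbachol, ECmax concentration / Times: overnight RGS4 induction, 30 min dye load 37 °C, 20 min compound RT / Signal: kinetic calcium fluorescence imaging with Fluo4-AM dye, 2 µM / Measure: Agonist-evoked peak-minus-minimum fluorescence over baseline, integrated ratio, B score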
MrgX1 allo act: human MrgX1 positive allosteric modulation, primary screen | 0.63% of 310,000 active | MrgX1-HEK293, Fluo-4 calcium flux, FDSS; active compounds read high | B-score at 10 µM;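 active = plate-corrected calcium response at least 3 library SD above typical, normal starting fluorescence, not activating the receptor alone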;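 note: compound read alongside a low EC10 to EC30 dose of BAM8-22 agonist; peak minus trough fluorescence over baseline measured at the second addition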
RGS4 block: human RGS4 inhibition; P49798; HEK293 M3R/RGS4 inducible, Fluo-4 calcium flux; active compounds read high; triggered by carbachol at its EC20; B-score at 10 µM; 0.45% of 310,000 active; AID 463165;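 active = B-score, a plate-corrected calcium signal, over three deviations above library mean, with baseline fluorescence within five deviations of library mean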;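 note: RGS4 expression induced by doxycycline in cells with stable M3 receptor; B-score is computed from the integrated fluorescence ratio over baseline after carbachol; higher B-score means a larger calcium signal and so more RGS4 inhibition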
Target sequence (P49798 whole entry, looked up): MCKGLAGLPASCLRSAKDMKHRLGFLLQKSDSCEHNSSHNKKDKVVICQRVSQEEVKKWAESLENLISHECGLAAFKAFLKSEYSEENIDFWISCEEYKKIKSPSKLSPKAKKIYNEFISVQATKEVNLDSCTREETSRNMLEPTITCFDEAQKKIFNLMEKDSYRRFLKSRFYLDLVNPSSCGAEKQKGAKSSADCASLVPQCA
MrgX1 antagonist: antagonists of human MrgX1 receptor | Q96LB2 | MRGX1-HEK293 calcium flux, Fluo-4, BAM8-22 antagonism; active compounds read low | B-score at 10 µM | 1.3% of 310,000 active;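 active = calcium-response B-score plate-corrected more than 3 library SD below zero, starting fluorescence within 5 deviations, no agonist response on first addition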;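 note: peak minus trough fluorescence over baseline after final BAM8-22 challenge near maximal dose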
RGS4 block valid: validation of RGS4 inhibitors; AID 492999; 65% of 1,700 active; shares compounds with RGS4 block; calcium response, % at 10 µM; HEK293 M3R/RGS4, carbachol calcium Fluo-4 fluorescence; carbachol added at its EC20; 0 = buffer wells, 100 = carbachol control;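 active = duplicate-averaged calcium response above the buffer-only control mean plus 5 SD of those controls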;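 note: integrated fluorescence ratio F max minus min over baseline F0; higher response in RGS4-induced cells means RGS4 inhibition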
RGS4 uninduced: non-induced cell nonspecific activity of RGS4 inhibitors. 20% of 1,900 active. HEK293 M3R non-induced, carbachol calcium Fluo-4; submaximal (EC20) carbachol stimulus; buffer wells 0%, carbachol control wells 100%. shares compounds with RGS4 block. AID 493000. activity (percent), % at 10 µM; call rule not given here;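 note: RGS4 induction absent so cells express M3R without RGS4; higher means more calcium signal and flags a non-specific hit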
RGS4 inh ctr2: signal in non-induced cells without carbachol, RGS4 inhibitor counter-screen; shares compounds with RGS4 block; calcium response (agonist-mode artifact), % at 10 µM; 22% of 1,900 active; HEK293 M3R/RGS4 non-induced, Fluo-4 calcium, no carbachol; normalised: buffer wells 0%, carbachol wells 100%; AID 493001;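 active = duplicate-averaged calcium rise in uninduced cells above buffer wells' mean plus 5 SD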
* hit, by the source's call; i = inactive; · = no result given.

SMILES	MrgX1 ag	RGS4 act	MrgX1 allo act	RGS4 block	MrgX1 antagonist	RGS4 block valid	RGS4 uninduced	RGS4 inh ctr2
O=c1c2ccccc2nc2n1CCS2(=O)=O	i	i	i	6.2*	i	26%*	i	i
CCn1c(SCC(=O)OC2CCCCC2)nc2ccccc2c1=O	i	i	i	5.5*	i	14%*	i	i
COc1ccc(-c2csc(Nc3cc(C)ccn3)n2)cc1OC	i	i	i	i	i	i	i	i
CCOC(=O)COc1ccc(/C=C/[N+](=O)[O-])c(OCC(=O)OCC)c1	i	i	i	11*	i	24%*	34%*	i
Cc1cc(C(=O)Nc2nc3ccc(Cl)cc3s2)nn1C	i	i	i	5*	i	10%*	i	i
Cc1cc(C)n(CC(O)Cn2c3ccc(Br)cc3c3cc(Br)ccc32)c(=O)n1 (stereo not given)	i	i	i	7.8*	i	27%*	i	i
O=C(CN1C(=O)NC2(CCCCCCC2)C1=O)NC1CCCc2ccccc21 (stereo not given)	i	i	i	i	i	·	·	·
Cn1c(-c2c(N)n(-c3ccccc3)c3nc4ccccc4nc23)nc2ccccc21	i	i	i	i	i	·	·	·
CCOc1ccc(NCc2nnc(SCC(=O)Nc3cc(C)on3)n2-c2ccc(OC)cc2)cc1	i	i	i	7*	i	i	i	i
Cc1ccc(Nc2nc(N)nc(CN3CCN(Cc4ccc5c(c4)OCO5)CC3)n2)c(C)c1	i	i	i	i	i	·	·	·
O=C1NN(c2cccc(Br)c2)C(=O)/C1=C\c1ccc(O)cc1	i	i	i	i	i	·	31%*	i
CCC(CC)C1C(C#N)=C(N)Oc2cc(C)oc(=O)c21 (stereo not given)	i	i	i	i	i	·	·	·
O=C(c1cccs1)N1CCc2c([nH]c3ccccc23)C1c1ccccn1 (stereo not given)	i	i	i	i	i	·	·	·
CSc1ccccc1NC(=S)NC1CCCCC1	i	i	i	i	i	·	·	·
Cc1ccccc1CS(=O)(=O)CCC(=O)NCCCN1CCN(c2ccccc2F)CC1	i	i	i	i	i	·	·	·
CCC(C)(C)NC(=O)C1CCCN(S(=O)(=O)c2ccc3c(c2)CC(C)N3C(=O)C2CC2)C1 (stereo not given)	i	i	i	i	i	·	·	·
Cc1cc(C)c2nc(NNC(=O)c3ccc(S(=O)(=O)N4CCc5ccccc5C4)cc3)sc2c1	i	i	i	6.5*	i	11%*	i	i
CC(=O)Nc1cc2c(cc1Br)OCCO2	i	i	i	i	i	·	·	·
Cn1c(=O)c(=O)n(C)c2cc(N3CCCCC3)c(NS(=O)(=O)c3ccc([N+](=O)[O-])cc3)cc21	i	i	i	i	i	·	·	·
CCCCn1c(SCC(=O)NCc2ccco2)nc2ccc(N3CCOCC3)cc2c1=O	i	i	i	5*	i	i	i	i
COc1ccc(OC)c(NC(=O)C(=O)NNC(=O)C23CC4CC(CC(C4)C2)C3)c1	i	i	i	i	i	·	·	·
CC(=O)Cc1nsc(NC(=O)c2ccc(-c3ccc(Cl)cc3Cl)o2)n1	i	i	i	i	i	·	·	·
O=C(OCc1ccc(F)cc1)c1ccc2c(c1)-c1ccccc1C2=O	i	i	i	i	i	·	·	·
COc1cc(C(C[N+](=O)[O-])c2c(C)cc3ccccn23)ccc1O (stereo not given)	i	i	i	i	i	·	·	·
O=C(Nc1cccc(-c2csc(Nc3cccc(C(F)(F)F)c3)n2)c1)c1ccccc1	i	i	i	i	i	·	·	·
SMILES	MrgX1 ag	RGS4 act	MrgX1 allo act	RGS4 block	MrgX1 antagonist	RGS4 block valid	RGS4 uninduced	RGS4 inh ctr2
CCOC(=O)Cc1csc(NC(=O)Cn2c(=O)oc3ccccc32)n1	i	i	i	i	i	·	·	·
CCCCCOC(=O)c1ccc(OC(=O)c2cncc(Br)c2)cc1	i	i	i	i	i	·	·	·
COCc1c(C#N)c(NCCc2ccc(F)cc2)nc(C)c1[N+](=O)[O-]	i	i	i	i	i	·	·	·
COc1ccc(C(C[N+](=O)[O-])c2c(-c3ccccc3)cc3ccccn23)cc1 (stereo not given)	i	i	i	15*	i	12%*	i	i
CC(Oc1ccccc1)C(=O)Nc1ccc(C(N)=O)cc1 (stereo not given)	i	i	i	i	i	·	·	·
Cc1ccc(NC(=O)CSc2nc(=O)n(CCN(C)C)c3c2CCCC3)cc1Cl	i	i	i	i	i	·	·	·
CCOC(=O)N1CCc2c(sc3c2c(=O)n(Cc2ccccc2)c(=O)n3Cc2ccccc2F)C1	i	i	i	7.3*	i	56%*	34%*	i
CC1CCN(c2c(NCC3CCC(C(=O)NCCc4ccccc4)CC3)c(=O)c2=O)CC1 (stereo not given)	i	i	i	i	i	·	i	i
COc1ccc(/C=C/C(=O)c2sc(-c3ccccc3)nc2C)cc1	i	i	i	i	i	·	i	40%*
O=C(NC(C(=O)N/N=C/c1cccc2ccccc12)c1n[nH]c(=O)c2ccccc12)c1ccccc1 (stereo not given)	i	i	i	14*	i	24%*	30%*	i
COc1ccc(C(=O)NCCN2C(=O)S/C(=C\c3cccnc3)C2=O)cc1[N+](=O)[O-]	i	i	i	i	i	i	i	i
COc1ccc(N2CCN(Cc3nc(N)nc(Nc4ccc(C)c(Cl)c4)n3)CC2)cc1	i	i	i	i	i	i	i	i
Cc1ccc(/C=C/C(=O)NCCc2cccc(Cl)c2)o1	i	i	i	6.9*	i	24%*	i	i
Cc1nn(-c2ccccc2)c2c1C(c1ccc(Cl)cc1)N(c1ccccc1)C(=O)N2 (stereo not given)	i	i	i	i	i	·	·	·
Cc1ccc(-n2nc3c(c2NC(=O)c2ccc4c(c2)OCO4)CS(=O)C3)c(C)c1 (stereo not given)	i	i	i	i	i	·	·	·
CC1=NOC(=O)/C1=C/c1ccc(O)cc1	i	i	i	5.8*	i	12%*	i	i
C/C(=N\NC(=O)COc1ccc(C)cc1Br)c1cc([N+](=O)[O-])cs1	i	i	i	i	i	·	·	·

Assay outcomes (PubChem)
